Reference: ChEMBL document CHEMBL1144477, “Design, synthesis and cytotoxic properties of novel 1-[4-(2-alkylaminoethoxy)phenylcarbonyl]-3,5-bis(arylidene)-4-piperidones and related compounds” (Eur J Med Chem, 2007)

Key:
HCT-15 = assay: Cytotoxicity against human HCT15 cells; format: cell-based
HCT-116 = assay: Cytotoxicity against human HCT116 cells; format: cell-based
KM12 = assay: Cytotoxicity against human KM12 cells; format: cell-based
SW-620 = assay: Cytotoxicity against human SW620 cells; format: cell-based
HCC 2998 = assay: Cytotoxicity against human HCC2998 cells; format: cell-based
K562 = assay: Cytotoxicity against human K562 cells; format: cell-based
[1] = Cytotoxicity against human RPMI8226 cells; format: cell-based; settings: RPMI-8226
[2] = Cytotoxicity against human HL60 (TB) cells; format: cell-based; settings: HL-60
HepG2 = assay: Induction of apoptosis in human HepG2 cells at 20 uM by TUNEL assay; format: functional
Summary of the method: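 HepG2 cells (ATCC) were kept in DMEM with 10% fetal calf serum and penicillin G/streptomycin/amphotericin B, at 37 °C in humidified 5% CO2. Cells on chambered slides were treated with the compound; controls had no addition or DMSO only. After 48 h, cells were fixed, permeabilized and TUNEL-stained (fluorescein). Labelled apoptotic cells were counted by fluorescence microscopy and reported as a percentage.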

[3] = Cytotoxicity against human NCI49 cell lines; format: cell-based
[4] = Cytotoxicity against human Molt4/C8 cells; format: cell-based; settings: MOLT-4
Summary of the method: (§1)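 Human Molt 4/C8 and CEM T-lymphocytes and murine L1210 cells were each exposed to at least three compound concentrations at 37 °C for 48 h. Growth inhibition was then measured, and IC50 values were derived from it.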

CCRF-CEM = assay: Cytotoxicity against human CEM cells; format: cell-based; summary of the method: as §1
L1210 = assay: Cytotoxicity against […] mouse L1210 cells; format: cell-based; summary of the method: as §1
SR = assay: Cytotoxicity against human SR cells; format: cell-based
COLO 205 = assay: Cytotoxicity against human COLO205 cells; format: cell-based

Structure (SMILES) | IC50 (HCT-15) [µM] | IC50 (HCT-116) [µM] | IC50 (KM12) [µM] | IC50 (SW-620) [µM] | IC50 (HCC 2998) [µM] | IC50 (K562) [µM] | IC50 [1] [µM] | IC50 [2] [µM] | Activity (HepG2) [%] | IC50 [3] [µM] | IC50 [4] [µM] | IC50 (CCRF-CEM) [µM] | IC50 (L1210) [µM] | IC50 (SR) [µM] | IC50 (COLO 205) [µM]
Cl.O=C1/C(=C/c2ccc(Cl)cc2)CN(C(=O)c2ccc(OCCN3CCOCC3)cc2)C/C1=C\c1ccc(Cl)cc1 | 2.19 | 7.25 | 2.29 | 1.45 | < 0.005 | 6.76 | 0.132 | 5.5 | 29.25 | < 0.562 | 18.8 | 8.26 | 81.4 |  | 
N[C@@H](Cc1ccc(N(CCCl)CCCl)cc1)C(=O)O [MELPHALAN] |  | 30.2 | 43.7 | 38.9 | 41.7 | 43.7 | 66.1 | 2.04 |  | 26.9 |  |  |  | 1.86 | 66.1
O=C1/C(=C/c2ccccc2)CN(C(=O)c2ccc(OCCN3CCOCC3)cc2)C/C1=C\c1ccccc1 | 1.45 | 0.339 | 0.129 | 0.191 |  | 0.158 | 0.123 | 0.562 |  | > 2.63 | 8.42 | 6.84 | 222 |  | 22.9
CCN(CC)CCOc1ccc(C(=O)N2C/C(=C\c3ccc([N+](=O)[O-])cc3)C(=O)/C(=C/c3ccc([N+](=O)[O-])cc3)C2)cc1 |  |  |  |  |  |  |  |  |  |  | 0.31 | 0.34 | 3.63 |  | 
CC[N+](C)(CC)CCOc1ccc(C(=O)N2C/C(=C\c3ccc([N+](=O)[O-])cc3)C(=O)/C(=C/c3ccc([N+](=O)[O-])cc3)C2)cc1 |  |  |  |  |  |  |  |  |  |  | 40.2 | 39.3 | 65 |  | 
CCN(CC)CCOc1ccc(C(=O)N2C/C(=C\c3ccccc3)C(=O)/C(=C/c3ccccc3)C2)cc1 | 1.17 | < 0.01 | 1.74 | 1.35 |  | 0.043 | < 0.01 |  |  | < 1.38 | 1.28 | 1.65 | 8.23 |  | 2.63
CN(C)CCOc1ccc(C(=O)N2C/C(=C\c3ccc([N+](=O)[O-])cc3)C(=O)/C(=C/c3ccc([N+](=O)[O-])cc3)C2)cc1 |  |  |  |  |  |  |  |  |  |  | 0.314 | 0.319 | 5.19 |  | 
O=C1/C(=C/c2ccc([N+](=O)[O-])cc2)CN(C(=O)c2ccc(OCCN3CCOCC3)cc2)C/C1=C\c1ccc([N+](=O)[O-])cc1 |  |  |  |  |  |  |  |  |  |  | 0.343 | 0.379 | 6.34 |  | 
Cc1ccc(/C=C2\CN(C(=O)c3ccc(OCCN4CCCCC4)cc3)C/C(=C\c3ccc(C)cc3)C2=O)cc1 | 1.07 | 1.58 | 0.148 | 0.339 |  | 0.589 | 0.123 | 0.933 |  | 1.38 | 0.91 | 1.14 | 5.14 |  | 6.92
O=C1/C(=C/c2ccccc2)CNC/C1=C\c1ccccc1 | 0.631 | 0.182 | 0.794 | 0.575 | 2 | 0.49 | 0.275 | 0.363 |  | 1.62 |  |  |  | 0.209 | 1.55
CCN(CC)CCOc1ccc(C(=O)N2C/C(=C\c3ccc(Cl)cc3)C(=O)/C(=C/c3ccc(Cl)cc3)C2)cc1 |  |  |  |  |  |  |  |  |  |  | 18.3 | 12.3 | 47.3 |  | 
CC[N+](C)(CC)CCOc1ccc(C(=O)N2C/C(=C\c3ccccc3)C(=O)/C(=C/c3ccccc3)C2)cc1 | > 50.1 | > 50.1 | 43.7 | 30.2 | 28.2 | 43.7 | 17.4 | > 50.1 |  | > 41.7 | 124 | 110 | 160 | 38 | 20.4
CC[N+](C)(CC)CCOc1ccc(C(=O)N2C/C(=C\c3ccc(C)cc3)C(=O)/C(=C/c3ccc(C)cc3)C2)cc1 | 9.33 | 14.1 | 9.33 | 10.5 | 6.17 | 1.35 | 1.26 | 11.8 |  | 7.76 | 12.4 | 23.7 | 18.7 | 22.9 | 8.91
O=c1[nH]cc(F)c(=O)[nH]1 [FLUOROURACIL] | 6.61 | 2.04 | 7.94 | 18.6 | 5.75 | 126 | 3.55 | 85.1 |  | > 29.5 |  |  |  | 60.3 | 3.39
CC[N+](C)(CC)CCOc1ccc(C(=O)N2C/C(=C\c3ccc(Cl)cc3)C(=O)/C(=C/c3ccc(Cl)cc3)C2)cc1 |  |  |  |  |  |  |  |  |  |  | 55.8 | 71.2 | 729 |  | 
CCN(CC)CCOc1ccc(C(=O)O)cc1 |  |  |  |  | 2 |  |  |  |  |  | > 500 | > 500 | > 500 |  | 
Cc1ccc(/C=C2\CN(C(=O)c3ccc(OCCN(C)C)cc3)C/C(=C\c3ccc(C)cc3)C2=O)cc1 | 0.912 | 1.38 | 0.776 | 0.562 | 0.229 | 1.82 | 0.224 | 1.32 |  | 1.15 | 1.39 | 0.884 | 7.14 | 0.479 | 1.02
CN(C)CCOc1ccc(C(=O)N2C/C(=C\c3ccccc3)C(=O)/C(=C/c3ccccc3)C2)cc1 |  |  |  |  |  |  |  |  |  |  | 0.58 | 1.24 | 10.2 |  | 
O=C1/C(=C/c2ccccc2)CN(C(=O)c2ccccc2)C/C1=C\c1ccccc1 |  |  |  |  |  |  |  |  |  |  | 1.7 | 1.64 | 12 |  | 
O=C1/C(=C/c2ccc([N+](=O)[O-])cc2)CN(C(=O)c2ccc(OCCN3CCCCC3)cc2)C/C1=C\c1ccc([N+](=O)[O-])cc1 |  |  |  |  |  |  |  |  |  |  | 0.33 | 0.315 | 4.74 |  | 
CN(C)CCOc1ccc(C(=O)N2C/C(=C\c3ccc(Cl)cc3)C(=O)/C(=C/c3ccc(Cl)cc3)C2)cc1 | 0.295 | 6.03 | 1.74 | 0.209 | 0.263 | 0.331 | 0.098 | 1.41 |  | 1.91 | 1.44 | 1.09 | 7.18 | 0.126 | 1.7
O=C1/C(=C/c2ccccc2)CN(C(=O)c2ccc(OCCN3CCCCC3)cc2)C/C1=C\c1ccccc1 |  |  |  |  |  |  |  |  |  |  | 1.48 | 1.16 | 8.4 |  | 
CCN(CC)CCOc1ccc(C(=O)N2C/C(=C\c3ccc(C)cc3)C(=O)/C(=C/c3ccc(C)cc3)C2)cc1 |  |  |  |  |  |  |  |  |  |  | 1.32 | 1.33 | 2.28 |  | 
COc1ccc(C(=O)N2C/C(=C\c3ccccc3)C(=O)/C(=C/c3ccccc3)C2)cc1 |  |  |  |  |  |  |  |  |  |  | 2.39 | 5 | 37.8 |  | 
O=C1/C(=C/c2ccc(Cl)cc2)CN(C(=O)c2ccc(OCCN3CCCCC3)cc2)C/C1=C\c1ccc(Cl)cc1 | 49 | 47.9 | 19.1 | 3.55 | 1.58 | 4.37 | 0.759 | 20.4 |  | > 11.5 | 34 | 9.98 | 103 | 2.29 | 15.8
Cc1ccc(/C=C2\CN(C(=O)c3ccc(OCCN4CCOCC4)cc3)C/C(=C\c3ccc(C)cc3)C2=O)cc1 | 0.832 | 2.45 | 1.12 | 1.02 |  | 0.275 | 0.115 | 1.1 |  | < 0.708 | 1.72 | 1.36 | 21.8 | 0.245 | 1.15
